Test results reported in ChEMBL document CHEMBL5357047, “The development of thymol-isatin hybrids as broad-spectrum antibacterial agents with potent anti-MRSA activity” (RSC Med Chem, 2024).
Converted amounts (≈) assume the structure as drawn. The source made the active and inactive calls. No cut-off for these calls is given here.

Assays:
Staphylococcus aureus [1] = test: Antibacterial activity against Staphylococcus aureus MTCC 740 assessed as inhibition of bacterial growth at 50 uM measured after 48 hrs by agar well diffusion method; assay type: functional; conditions: read-out: IZ
Staphylococcus aureus [2] = test: Antibacterial activity against clinically isolated Staphylococcus aureus RBRJ010 assessed as inhibition of bacterial growth at 50 uM measured after 48 hrs by agar well diffusion method; assay type: functional; conditions: read-out: IZ
[3] = system: Staphylococcus epidermidis; test: Antibacterial activity against Staphylococcus epidermidis MTCC 435 assessed as inhibition of bacterial growth at 50 uM measured after 48 hrs by agar well diffusion method; assay type: functional; conditions: read-out: IZ
Staphylococcus aureus [4] = test: Antibacterial activity against clinically isolated Methicillin-resistant Staphylococcus aureus assessed as inhibition of bacterial growth at 50 uM measured after 48 hrs by agar well diffusion method; assay type: functional; conditions: read-out: IZ
Staphylococcus aureus [5] = test: Antibacterial activity against Methicillin-resistant Staphylococcus aureus ATCC 33591 assessed as inhibition of bacterial growth at 50 uM measured after 48 hrs by agar well diffusion method; assay type: functional; conditions: read-out: IZ
Outline: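 Agar well diffusion on Mueller Hinton agar seeded with bacteria at 0.5 McFarland. […] Incubated 48 h at 37 °C aerobically; zone of inhibition diameter (mm) measured. Triplicate.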

Enterococcus faecalis [6] = test: Antibacterial activity against Enterococcus faecalis MTCC 439 assessed as inhibition of bacterial growth at 50 uM measured after 48 hrs by agar well diffusion method; assay type: functional; conditions: read-out: IZ
Enterococcus faecalis [7] = test: Antibacterial activity against clinically isolated Enterococcus faecalis RBRJ015 assessed as inhibition of bacterial growth at 50 uM measured after 48 hrs by agar well diffusion method; assay type: functional; conditions: read-out: IZ
Klebsiella pneumoniae [8] = test: Antibacterial activity against Klebsiella pneumoniae MTCC 109 assessed as inhibition of bacterial growth at 50 uM measured after 48 hrs by agar well diffusion method; assay type: functional; conditions: read-out: IZ
Klebsiella pneumoniae [9] = test: Antibacterial activity against clinically isolated Klebsiella pneumoniae RBRJ019 assessed as inhibition of bacterial growth at 50 uM measured after 48 hrs by agar well diffusion method; assay type: functional; conditions: read-out: IZ
Klebsiella pneumoniae [10] = test: Antibacterial activity against clinically isolated Klebsiella pneumoniae RBRJ024 assessed as inhibition of bacterial growth at 50 uM measured after 48 hrs by agar well diffusion method; assay type: functional; conditions: read-out: IZ
Escherichia coli [11] = test: Antibacterial activity against Escherichia coli MTCC 119 assessed as inhibition of bacterial growth at 50 uM measured after 48 hrs by agar well diffusion method; assay type: functional; conditions: read-out: IZ
Escherichia coli [12] = test: Antibacterial activity against clinically isolated Escherichia coli RBRJ005 assessed as inhibition of bacterial growth at 50 uM measured after 48 hrs by agar well diffusion method; assay type: functional; conditions: read-out: IZ
Escherichia coli [13] = test: Antibacterial activity against clinically isolated Escherichia coli RBRJ013 assessed as inhibition of bacterial growth at 50 uM measured after 48 hrs by agar well diffusion method; assay type: functional; conditions: read-out: IZ
Enterobacter cloacae = test: Antibacterial activity against clinically isolated Enterobacter cloacae RBRJ017 assessed as inhibition of bacterial growth at 50 uM measured after 48 hrs by agar well diffusion method; assay type: functional; conditions: read-out: IZ
Acinetobacter baumannii = test: Antibacterial activity against clinically isolated Acinetobacter baumannii RBRJ027 assessed as inhibition of bacterial growth at 50 uM measured after 48 hrs by agar well diffusion method; assay type: functional; conditions: read-out: IZ
Pseudomonas aeruginosa = test: Antibacterial activity against Pseudomonas aeruginosa MTCC 424 assessed as inhibition of bacterial growth at 50 uM measured after 48 hrs by agar well diffusion method; assay type: functional; conditions: read-out: IZ
Staphylococcus aureus [14] = test: Antibacterial activity against Staphylococcus aureus MTCC 740 assessed as inhibition of bacterial growth measured after 48 hrs by broth microdilution method; assay type: functional
Staphylococcus aureus [15] = test: Antibacterial activity against clinically isolated Staphylococcus aureus RBRJ010 assessed as inhibition of bacterial growth measured after 48 hrs by broth microdilution method; assay type: functional
[16] = system: Staphylococcus epidermidis; test: Antibacterial activity against Staphylococcus epidermidis MTCC 435 assessed as inhibition of bacterial growth measured after 48 hrs by broth microdilution method; assay type: functional
Staphylococcus aureus [17] = test: Antibacterial activity against clinically isolated Methicillin-resistant Staphylococcus aureus assessed as inhibition of bacterial growth measured after 48 hrs by broth microdilution method; assay type: functional
Staphylococcus aureus [18] = test: Antibacterial activity against Methicillin-resistant Staphylococcus aureus ATCC 33591 assessed as inhibition of bacterial growth measured after 48 hrs by broth microdilution method; assay type: functional
Staphylococcus aureus [19] = test: Bactericidal activity against Staphylococcus aureus MTCC 740 assessed as inhibition of bacterial growth measured after 48 hrs by agar plate method; assay type: functional
Outline: (§1)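 MBC: aliquots from microdilution wells without colour change subcultured on drug-free Mueller Hinton agar, 48 h at 37 °C aerobically. MBC is the lowest concentration with no visible growth. Triplicate.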

Staphylococcus aureus [20] = test: Bactericidal activity against clinically isolated Staphylococcus aureus RBRJ010 assessed as inhibition of bacterial growth measured after 48 hrs by agar plate method; assay type: functional
Outline: (§2)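 MBC: 10 μL from wells showing no INT colour change after broth microdilution subcultured on drug-free Mueller Hinton agar, 48 h at 37 °C aerobically; lowest concentration with no visible growth taken as MBC (μM). Triplicate.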

[21] = system: Staphylococcus epidermidis; test: Bactericidal activity against Staphylococcus epidermidis MTCC 435 assessed as inhibition of bacterial growth measured after 48 hrs by agar plate method; assay type: functional; outline: as §2
Staphylococcus aureus [22] = test: Bactericidal activity against clinically isolated Methicillin-resistant Staphylococcus aureus assessed as inhibition of bacterial growth measured after 48 hrs by agar plate method; assay type: functional
Staphylococcus aureus [23] = test: Bactericidal activity against Methicillin-resistant Staphylococcus aureus ATCC 33591 assessed as inhibition of bacterial growth measured after 48 hrs by agar plate method; assay type: functional; outline: as §1
[24] = Cytotoxicity against mouse L929 cells assessed as reduction in cell viability measured after 72 hrs by MTT assay; assay type: toxicity, cell-based
Outline: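 L929 cells (ATCC) grown in DMEM with 10% FBS and penicillin/streptomycin at 37 °C, 5% CO2; seeded at 5 × 10^3 cells per well and exposed to serial dilutions for 72 h, paclitaxel as positive control. MTT (5 mg mL−1), formazan dissolved in DMSO, absorbance at 490 nm; viability relative to control after blank subtraction; IC50 in μM.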

[25] = Selectivity index, ratio of IC50 for cytotoxicity against mouse L929 cells to MIC for antibacterial activity against clinically isolated Methicillin-resistant Staphylococcus aureus; assay type: toxicity, cell-based; conditions: read-out: Selectivity Index
Klebsiella pneumoniae [26] = conditions: RBRJ019, dose 50.0 µM, time 48.0 hrs
Klebsiella pneumoniae [27] = conditions: RBRJ024, dose 50.0 µM, time 48.0 hrs

Cc1ccc(C(C)C)c(OCc2cn(CCCN3C(=O)C(=O)c4cc(C)ccc43)nn2)c1 gave a zone of inhibition at 50 µM (Staphylococcus aureus [1]) of 26.1 mm, a zone of inhibition at 50 µM (Staphylococcus aureus [2]) of 24.6 mm and a zone of inhibition at 50 µM [3] of 22.2 mm. For the same compound, the zone of inhibition at 50 µM (Staphylococcus aureus [4]) was 26.7 mm, the zone of inhibition at 50 µM (Staphylococcus aureus [5]) was 24.1 mm and the zone of inhibition at 50 µM (Enterococcus faecalis [6]) was 13.3 mm. For the same compound, the zone of inhibition at 50 µM (Enterococcus faecalis [7]) was 13.4 mm, the zone of inhibition at 50 µM (Klebsiella pneumoniae [8]) was 19.2 mm and the zone of inhibition at 50 µM (Klebsiella pneumoniae [9]) was 18.5 mm. It also gave a zone of inhibition at 50 µM (Klebsiella pneumoniae [10]) of 17.2 mm, a zone of inhibition at 50 µM (Escherichia coli [11]) of 16.5 mm and a zone of inhibition at 50 µM (Escherichia coli [12]) of 18.2 mm. The zone of inhibition at 50 µM (Escherichia coli [13]) was 17.6 mm, the zone of inhibition at 50 µM (Enterobacter cloacae) was 15.4 mm and the zone of inhibition at 50 µM (Acinetobacter baumannii) was 13.1 mm. It also gave a zone of inhibition at 50 µM (Pseudomonas aeruginosa) of 19.5 mm, an MIC (Staphylococcus aureus [14]) of 3.9 µM (≈ 1.69 µg/mL) and an MIC (Staphylococcus aureus [15]) of 7.8 µM (≈ 3.37 µg/mL). The MIC [16] was 15.6 µM (≈ 6.75 µg/mL), the MIC (Staphylococcus aureus [17]) was 3.9 µM (≈ 1.69 µg/mL) and the MIC (Staphylococcus aureus [18]) was 3.9 µM (≈ 1.69 µg/mL). For the same compound, the MBC (Staphylococcus aureus [19]) was 7.8 µM (≈ 3.37 µg/mL), the MBC (Staphylococcus aureus [20]) was 15.6 µM (≈ 6.75 µg/mL) and the MBC [21] was 31.2 µM (≈ 13.5 µg/mL). The MBC (Staphylococcus aureus [22]) was 7.8 µM (≈ 3.37 µg/mL), the MBC (Staphylococcus aureus [23]) was 7.8 µM (≈ 3.37 µg/mL) and the IC50 at 72 h [24] was 125 µM. It also gave a selectivity ratio [25] of 32.

For O=C(O)c1cn(C2CC2)c2cc(N3CCNCC3)c(F)cc2c1=O [CIPROFLOXACIN], the zone of inhibition at 50 µM [3] was 17.4 mm, the zone of inhibition at 50 µM (Staphylococcus aureus [5]) was 24.5 mm and the zone of inhibition at 50 µM (Enterococcus faecalis [6]) was 15.9 mm. The zone of inhibition at 50 µM (Klebsiella pneumoniae [8]) was 14.5 mm, the zone of inhibition at 50 µM (Escherichia coli [11]) was 11.2 mm and the zone of inhibition at 50 µM (Pseudomonas aeruginosa) was 24.2 mm. The MIC (Staphylococcus aureus [18]) was 1.9 µM (≈ 0.63 µg/mL), the MBC (Staphylococcus aureus [23]) was 3.9 µM (≈ 1.29 µg/mL) and the IZ (Klebsiella pneumoniae [26]) was “inactive”. The IZ (Klebsiella pneumoniae [27]) was “inactive”.
